Data published in ChEMBL document CHEMBL4706624, “Synthesis and evaluation of new quinazoline-benzimidazole hybrids as potent anti-microbial agents against multidrug resistant Staphylococcus aureus and Mycobacterium tuberculosis” (Eur J Med Chem, 2021).
Values after ≈ are worked out from the molar mass of the structure shown.

What was measured:
[1] = tested on: Staphylococcus aureus; assay: Antibacterial activity against methicillin-resistant Staphylococcus aureus NR10191 measured after 16 to 18 hrs; type: functional; conditions: time 16-18 hrs
How it was run: (§1)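 Broth microdilution MIC. Strains grown on MHA; a single colony was grown overnight in CA-MHB at 37 °C with shaking for 18–24 h. Cultures were diluted by OD600 to ~10⁶ cfu/mL and exposed to compound at […]. Plates were incubated at 37 °C for 16-18 h. MIC = lowest concentration with no visible growth. Levofloxacin was the reference. Three independent runs, each in duplicate.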

[2] = tested on: Klebsiella pneumoniae; assay: Antibacterial activity against Klebsiella pneumoniae BAA-1705 measured after 16 to 18 hrs; type: functional; conditions: ATCC BAA-1705, time 16-18 hrs; how it was run: as §1
[3] = tested on: Staphylococcus aureus; assay: Antibacterial activity against methicillin-sensitive Staphylococcus aureus ATCC 29213 measured after 16 to 18 hrs; type: functional; conditions: time 16-18 hrs; how it was run: as §1
[4] = tested on: Acinetobacter baumannii; assay: Antibacterial activity against Acinetobacter baumannii BAA1605 measured after 16 to 18 hrs; type: functional; conditions: time 16-18 hrs; how it was run: as §1
[5] = tested on: Staphylococcus aureus; assay: Antibacterial activity against vancomycin-resistant Staphylococcus aureus VRS12 measured after 16 to 18 hrs; type: functional; conditions: time 16-18 hrs; how it was run: as §1
[6] = tested on: Pseudomonas aeruginosa; assay: Antibacterial activity against Pseudomonas aeruginosa ATCC 27853 measured after 16 to 18 hrs; type: functional; conditions: time 16-18 hrs; how it was run: as §1
[7] = tested on: Staphylococcus aureus; assay: Antibacterial activity against methicillin-resistant Staphylococcus aureus NR10192 measured after 16 to 18 hrs; type: functional; conditions: time 16-18 hrs; how it was run: as §1
[8] = Selectivity index, ratio of CC50 for cytotoxicity against African green monkey Vero cells to MIC for antibacterial activity against Staphylococcus aureus ATCC 29213; type: toxicity, cell-based; conditions: read-out: Selectivity Index
How it was run: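 SI = Vero CC50 (MTT, 72 h) divided by MIC against S. aureus ATCC 29213 (CA-MHB broth microdilution, 16-18 h, 37 °C).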

[9] = tested on: Staphylococcus aureus; assay: Antibacterial activity against methicillin-resistant Staphylococcus aureus NR10193 measured after 16 to 18 hrs; type: functional; conditions: time 16-18 hrs; how it was run: as §1
[10] = tested on: Staphylococcus aureus; assay: Antibacterial activity against methicillin-resistant Staphylococcus aureus NR10194 measured after 16 to 18 hrs; type: functional; conditions: time 16-18 hrs; how it was run: as §1
[11] = tested on: Staphylococcus aureus; assay: Antibacterial activity against Staphylococcus aureus ATCC 29213 measured after 16 to 18 hrs; type: functional; conditions: time 16-18 hrs; how it was run: as §1
[12] = tested on: Escherichia coli; assay: Antibacterial activity against Escherichia coli ATCC 25922 measured after 16 to 18 hrs; type: functional; conditions: time 16-18 hrs; how it was run: as §1
[13] = tested on: Staphylococcus aureus; assay: Antibacterial activity against methicillin-resistant Staphylococcus aureus NR119 measured after 16 to 18 hrs; type: functional; conditions: time 16-18 hrs; how it was run: as §1
[14] = tested on: Staphylococcus aureus; assay: Antibacterial activity against methicillin-resistant Staphylococcus aureus NR10129 measured after 16 to 18 hrs; type: functional; conditions: time 16-18 hrs; how it was run: as §1
[15] = tested on: Staphylococcus aureus; assay: Antibacterial activity against vancomycin-resistant Staphylococcus aureus VRS1 measured after 16 to 18 hrs; type: functional; conditions: time 16-18 hrs; how it was run: as §1
[16] = tested on: Staphylococcus aureus; assay: Antibacterial activity against methicillin-resistant Staphylococcus aureus NR100 measured after 16 to 18 hrs; type: functional; conditions: time 16-18 hrs; how it was run: as §1
[17] = tested on: Staphylococcus aureus; assay: Antibacterial activity against methicillin-resistant Staphylococcus aureus NR10198 measured after 16 to 18 hrs; type: functional; conditions: time 16-18 hrs; how it was run: as §1
[18] = tested on: Staphylococcus aureus; assay: Antibacterial activity against methicillin-resistant Staphylococcus aureus NR10186 measured after 16 to 18 hrs; type: functional; conditions: time 16-18 hrs; how it was run: as §1
[19] = Cytotoxicity against African green monkey Vero cells assessed as reduction in cell viability measured after 72 hrs by MTT assay; type: cell-based; conditions: chlorocebus sabaeus
How it was run: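 Vero cells (ATCC CCL-81), ~10³ cells/well, held 24 h at 37 °C in 5% CO₂. Compound at 100–5 mg/L for 72 h. MTT was added for 4 h, formazan dissolved in DMSO, OD read at 540 nm. CC50 = concentration giving 50% viability reduction. Doxorubicin was the positive control. Triplicate.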

[20] = tested on: Staphylococcus aureus; assay: Antibacterial activity against vancomycin-resistant Staphylococcus aureus VRS4 measured after 16 to 18 hrs; type: functional; conditions: time 16-18 hrs; how it was run: as §1
[21] = tested on: Mycolicibacterium fortuitum; assay: Antimycobacterial activity against Mycobacterium fortuitum ATCC 6841 by broth microdilution method; type: functional
How it was run: (§2)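 Broth microdilution MIC in Middlebrook 7H9 with 10% ADC-Tween-80 (BSA, dextrose, 0.2% glycerol, 0.05% Tween-80). Inoculum ~10⁶ cfu/mL set by OD600. Compounds were twofold serially diluted, 0.0064–0.00005 g/100 mL (DMSO stocks). Presto blue resazurin dye was used as read-out. MIC = lowest concentration inhibiting visible growth. Triplicate runs, each in duplicate.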

[22] = tested on: Mycobacterium tuberculosis; assay: Antitubercular activity against Mycobacterium tuberculosis H37Rv ATCC 27294 measured after 7 days by broth microdilution method; type: functional; conditions: H37Rv ATCC 27294, 168 h, time 7 day
How it was run: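 H37Rv in Middlebrook 7H9 with 10% ADC, 0.2% glycerol, 0.05% Tween-80. Inoculum ~10⁶ cfu/mL set by OD600. Twofold serial dilutions, 0.0064–0.00005 g/100 mL. Incubated at 37 °C for 7 days, then Presto blue resazurin read-out. MIC = lowest concentration inhibiting visible growth. Triplicate runs, each in duplicate.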

[23] = tested on: Mycobacteroides abscessus; assay: Antimycobacterial activity against Mycobacterium abscessus ATCC 19977 by broth microdilution method; type: functional; how it was run: as §2
[24] = tested on: Mycobacteroides chelonae; assay: Antimycobacterial activity against Mycobacterium chelonae ATCC 35752 by broth microdilution method; type: functional; how it was run: as §2

Row | SMILES | MIC [1] [µg/mL] | MIC [2] [µg/mL] | MIC [3] [µg/mL] | MIC [4] [µg/mL] | MIC [5] [µg/mL] | MIC [6] [µg/mL] | MIC [7] [µg/mL] | selectivity ratio [8] | MIC [9] [µg/mL] | MIC [10] [µg/mL] | MIC [11] [µg/mL] | MIC [12] [µg/mL] | MIC [13] [µg/mL] | MIC [14] [µg/mL] | MIC [15] [µg/mL] | MIC [16] [µg/mL] | MIC [17] [µg/mL] | MIC [18] [µg/mL] | CC50 at 72 h [19] [µg/mL] | MIC [20] [µg/mL] | further results
1 | Fc1ccc2[nH]c(-c3ccc(Nc4nc(-c5ccc(Cl)cc5)nc5ccccc45)cc3)nc2c1 | 8 (≈ 17.2 µM) | > 64 | 4 (≈ 8.59 µM) | > 64 | 4 (≈ 8.59 µM) | > 64 | 2 (≈ 4.29 µM) | 12.5 | 8 (≈ 17.2 µM) | 4 (≈ 8.59 µM) | 4 (≈ 8.59 µM) | > 64 | 4 (≈ 8.59 µM) | 4 (≈ 8.59 µM) | 4 (≈ 8.59 µM) | 4 (≈ 8.59 µM) | 8 (≈ 17.2 µM) | 4 (≈ 8.59 µM) | 50 (≈ 107 µM) | 2 (≈ 4.29 µM) | –
2 | Clc1ccc(-c2nc(Nc3ccc(-c4nc5ccccc5[nH]4)cc3)c3ccccc3n2)cc1 | 8 (≈ 17.9 µM) | > 64 | 8 (≈ 17.9 µM) | > 64 | 8 (≈ 17.9 µM) | > 64 | 4 (≈ 8.93 µM) | 12.5 | 8 (≈ 17.9 µM) | 8 (≈ 17.9 µM) | 4 (≈ 8.93 µM) | > 64 | 32 (≈ 71.4 µM) | 8 (≈ 17.9 µM) | 4 (≈ 8.93 µM) | 8 (≈ 17.9 µM) | 8 (≈ 17.9 µM) | 16 (≈ 35.7 µM) | 50 (≈ 112 µM) | 8 (≈ 17.9 µM) | –
3 | c1ccc(-c2nc(Nc3ccc(-c4nc5ccccc5[nH]4)cc3)c3ccccc3n2)cc1 | 16 (≈ 38.7 µM) | > 64 | 8 (≈ 19.3 µM) | > 64 | 16 (≈ 38.7 µM) | > 64 | 32 (≈ 77.4 µM) | 10 | 16 (≈ 38.7 µM) | 8 (≈ 19.3 µM) | 8 (≈ 19.3 µM) | > 64 | 8 (≈ 19.3 µM) | 16 (≈ 38.7 µM) | 8 (≈ 19.3 µM) | 32 (≈ 77.4 µM) | 4 (≈ 9.67 µM) | 8 (≈ 19.3 µM) | 80 (≈ 193 µM) | 8 (≈ 19.3 µM) | MIC [21]: > 64 µg/mL; MIC [22]: > 64 µg/mL; MIC [23]: > 64 µg/mL; MIC [24]: > 64 µg/mL
4 | Clc1ccc2[nH]c(-c3ccc(Nc4nc(-c5ccccc5)nc5ccccc45)cc3)nc2c1 | 16 (≈ 35.7 µM) | > 64 | 8 (≈ 17.9 µM) | > 64 | 8 (≈ 17.9 µM) | > 64 | 8 (≈ 17.9 µM) | 12.5 | 16 (≈ 35.7 µM) | 8 (≈ 17.9 µM) | 8 (≈ 17.9 µM) | > 64 | 8 (≈ 17.9 µM) | 8 (≈ 17.9 µM) | 4 (≈ 8.93 µM) | 8 (≈ 17.9 µM) | 4 (≈ 8.93 µM) | 8 (≈ 17.9 µM) | 100 (≈ 223 µM) | 8 (≈ 17.9 µM) | MIC [21]: 32 µg/mL (≈ 71.4 µM); MIC [22]: 32 µg/mL (≈ 71.4 µM); MIC [23]: > 64 µg/mL; MIC [24]: 32 µg/mL (≈ 71.4 µM)
